Reference: article PMC5633258 (International Journal for Parasitology: Drugs and Drug …, 2017)
Values belong to the molecule of their own block, whether it stands above or below them.

Columns and labels:
[1] = biological target: T1, LdAI (Leishmania donovani, UniProt A0A3Q8IA09); assay: Fluorometric titration of ligands with LdAI; assay type: binding
T1 sequence (A0A3Q8IA09 1-398): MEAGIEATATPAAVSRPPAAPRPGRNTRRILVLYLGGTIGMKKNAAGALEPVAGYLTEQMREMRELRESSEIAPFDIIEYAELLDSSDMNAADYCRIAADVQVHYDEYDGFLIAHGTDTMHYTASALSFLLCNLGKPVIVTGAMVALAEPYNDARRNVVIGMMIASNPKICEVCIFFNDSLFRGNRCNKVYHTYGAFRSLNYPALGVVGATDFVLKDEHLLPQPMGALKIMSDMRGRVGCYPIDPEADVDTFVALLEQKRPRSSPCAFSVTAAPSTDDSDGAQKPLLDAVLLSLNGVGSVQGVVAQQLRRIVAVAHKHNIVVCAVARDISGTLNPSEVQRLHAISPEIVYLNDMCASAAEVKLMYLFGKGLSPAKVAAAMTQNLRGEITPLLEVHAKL
How it was run: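 Fluorometric titrations at 298 K in 20 mM Tris, 150 mM NaCl, pH 8.0. Constant enzyme was titrated with increasing ligand (Asp, Glu or test compound), with a 300 s pre-scan delay. Excitation was 274 nm and emission was recorded 290–400 nm. Kd came from a single-site specific binding fit, Y = Bmax*X/(Kd + X).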

[2] = biological target: T1, LdAI; assay: Isothermal titration calorimetry with LdAI; assay type: binding; conditions: for N (Drug/LdAI) / TΔS / ΔH / ΔG: ITC, direct titration; for N (Drug/LdAI) / TΔS / ΔH: 3 μM LdAI, 298 K; for ΔG: ΔG= ΔH−TΔS
How it was run: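 Direct ITC at 298 K in 20 mM Tris, 150 mM NaCl, pH 8.0. LdAI in the cell was titrated with test compound: one small injection, then 25 injections. Heats of dilution were normalised by buffer titrations. A single-site model with Levenberg–Marquardt nonlinear fitting gave Ka, ΔH and ΔS, and ΔG was calculated as ΔH − TΔS.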

[3] = biological target: T1, LdAI; assay: Competitive inhibition assay, Gln hydrolysis kinetics; assay type: biochemical; conditions: Gln as substrate, LdAI alone, no inhibitor
[4] = system: L. donovani wild type AG83 (WT) promastigotes; assay: MTT survival of wild type promastigotes; assay type: cell-based; conditions: Leishmania donovani, 48 h
How it was run: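 AG83 promastigotes were kept in M199 (pH 5.5) with 10% FBS. Late-exponential cells, diluted to 2 × 10^6/ml, were exposed to varying concentrations of test compound prepared in FBS-free M199 for 48, 72 and 96 h. Viability was read by MTT at 570 nm as % survival (mean, standard error, three independent experiments). IC50 came from a log(inhibitor) vs normalised response fit.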

[5] = system: pLP2-LdAI transfected promastigotes (WT-LdAI); assay: MTT survival of LdAI over-expressing promastigotes; assay type: cell-based, Leishmania donovani
[6] = system: LdAI transfected amastigotes (WT-LdAI); assay: MTT survival of LdAI transfected axenic amastigotes; assay type: cell-based, Leishmania donovani
[7] = system: LdAI transcript in promastigotes; assay: Semi quantitative RT-PCR and real-time PCR of LdAI expression, promastigotes; assay type: cell-based, Leishmania donovani; conditions: 0.125 μg/ml AmB for 8 h vs untreated
[8] = system: LdAI transcript in axenic amastigotes; assay: Real-time PCR of LdAI expression, axenic amastigotes; assay type: cell-based, Leishmania donovani; conditions: AmB treated vs untreated
[9] = substrate: NC(=O)CC[C@H](N)C(=O)O; assay: Competitive inhibition assay, Gln hydrolysis kinetics; assay type: biochemical, Leishmania donovani; conditions: other: Gln as substrate, LdAI alone, no inhibitor; pH 8.0; 25.0 °C

Molecule: C[C@@H]1[C@H](O)[C@@H](C)/C=C/C=C/C=C/C=C/C=C/C=C/C=C/[C@H](O[C@@H]2O[C@H](C)[C@@H](O)[C@H](N)[C@@H]2O)C[C@@H]2O[C@](O)(C[C@@H](O)C[C@@H](O)[C@H](O)CC[C@@H](O)C[C@@H](O)CC(=O)O[C@H]1C)C[C@H](O)[C@H]2C(=O)O [AmB, Amphotericin B]
- IC50 [4]: 600 ± 70 nM
- IC50 ([5]; Leishmania donovani, 48 h): 2200 ± 300 nM
- lower IC90 in wild-type than in LdAI over-expressing parasites ([5]; promastigote form): three
- increase in IC50, LdAI transfected vs non-transfected ([5]; promastigotes): three
- IC50 ([6]; Leishmania donovani, 48 h): 1900 ± 600 nM
- lower IC90 in wild-type than in LdAI over-expressing parasites ([6]; amastigote form): eight
- increase in IC50, LdAI transfected vs non-transfected ([6]; amastigotes): eight
- enhancement in LdAI transcription (semiquantitative PCR) [7]: 2.5 fold
- increase in LdAI transcript expression (quantitative real time PCR) [7]: four
- increase in LdAI transcript expression (quantitative real time PCR) [8]: five

B1: LdAI (Leishmania donovani) (protein)
chain: T1 sequence (A0A3Q8IA09 1-398)
- Km [9]: 9.5 ± 0.8 mM

The remaining lines, values ahead:

- Kd [1]: 2400 ± 400 nM
- Kd [2]: 7700 nM
- N (Drug/LdAI) [2]: 4.0 ± 0.7
- TΔS [2]: 0.64 kcal/mol
- ΔH [2]: -6.34 ± 0.3 kcal/mol
- ΔG [2]: -6.98 kcal/mol
Molecule: N[C@@H](CC(=O)O)C(=O)O [Asp, L-aspartic acid]

- Vmax [3]: 267.9 ± 7.6
Molecule: NC(=O)CC[C@H](N)C(=O)O [Gln, L-glutamine]

- Kd [1]: 11600 ± 1300 nM
- Kd [2]: 5000 nM
- N (Drug/LdAI) [2]: 2.14 ± 0.6
- TΔS [2]: -18.38 kcal/mol
- ΔH [2]: -25.6 ± 1.1 kcal/mol
- ΔG [2]: -7.22 kcal/mol
Molecule: N[C@@H](CCC(=O)O)C(=O)O [Glu, L-glutamic acid]
